Publication PMC3100183 (Biochemistry, 2011)
Where two headings read alike, the source gives them in different places.

What was measured:
[1] = system: 47 KDa protein in U937 cell membranes; format: binding; details: for Ki: read-out: Ki (95% Confidence Intervals), inhibition of 20-125I-14,15-EE8ZE-APSA photolabeling, U937 membranes, one-site competitive binding model
[2] = system: EET binding site/receptor on U937 cell membranes; details: cited from earlier work
[3] = system: 79 orphan GPCRs overexpressed in HEK293T cells; experiment: Photolabeling of GPCRs overexpressed in HEK293T cells; format: binding; details: 1 nM photoprobe; 79 GPCRs of Table 2
How it was run: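 HEK293T transiently transfected in 96-well format with N-terminal FLAG-tagged GPCRs (pMEX vector); expression confirmed by anti-FLAG flow cytometry. Lysed 30 min on ice (Tris pH 7.4, NaCl, NP-40, deoxycholate, protease inhibitors), sonicated. Lysates with 1 nM 125I photoprobe at 4°C, UV 15 min, SDS-PAGE, autoradiography. Vector-transfected HEK293T as blank; lysate from an equal number of U937 cells as positive control.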

bovine coronary arteries [4] = details: for EC50: read-out: EC50, relaxation of bovine coronary artery rings, rings pre-constricted with U46619 (20 nM)
How it was run: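 Left anterior descending bovine coronary artery rings, preconstricted with U46619 (20 nM). Relaxation expressed as %, with basal tension taken as 100% relaxation. Mean ± SEM, n=6–7.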

bovine coronary arteries [5] = details: cited from earlier work
[6] = U937 cell (mixed) membranes, 1 nM photoprobe

SMILES | Ki [1] [nM] | Inhibition of photolabeling of the 47 KDa protein, in words [1, 6] | other results
CCCCC/C=C\C/C=C\CC1OC1C/C=C\CCCC(=O)O (stereo not drawn) [8,9-EET] | 444 | – | –
C=CCN1CC[C@]23c4c5ccc(O)c4O[C@H]2C(=O)CC[C@@]3(O)[C@H]1C5 [naloxone] | – | not inhibited | –
CCCCCC1OC1CCCCCCC/C=C\CCCC(=O)O (stereo not drawn) [14,15-EE5ZE, 14,15-cis-epoxy-eicosa-5(Z)-enoic acid] | 1100 | – | –
Nc1ccc(S(=O)(=O)Nc2ccnn2-c2ccccc2)cc1 [sulfaphenazole] | – | – | Effect on 20-125I-14,15-EE5ZE binding, in words [2]: did not alter
[N-]=[N+]=Nc1cccc(S(=O)(=O)NC(=O)CCCCCC/C=C\CCCCC2OC2CCCCC[125I])c1 (stereo not drawn) [20-^125I-14,15-EE8ZE-APSA] | – | – | Photolabeling of lysates of GPCR expressing HEK293T cells, in words [3]: No radiolabeled bands
CCCCCC1OC1CC=CCC=CCC=CCCCC(=O)O (stereo not drawn) [14,15-EET, 14,15-epoxyeicosatrienoic acid] | 8.28 | inhibited | EC50 (bovine coronary arteries [4]): ~2000 nM; Inhibition of photolabeling of the 47 KDa protein, in words ([1]; U937 plasma membranes): inhibited
CC(=O)N1CCN(c2ccc(OCC3COC(Cn4ccnc4)(c4ccc(Cl)cc4Cl)O3)cc2)CC1 (stereo not drawn) [ketoconazole] | – | partially inhibited | Inhibition of 20-125I-14,15-EE5ZE binding ([2]; 50 μM): 50%
CCCC(C(=O)OCCN(CC)CC)(c1ccccc1)c1ccccc1 [proadifen] | – | – | Effect on 14,15-EET-induced relaxations of bovine coronary arteries, in words (bovine coronary arteries [5]): did not alter; Effect on 20-125I-14,15-EE5ZE binding, in words [2]: did not alter
CCCCC[C@H](O)/C=C/[C@@H]1[C@@H](C/C=C\CCCC(=O)O)[C@H]2CO[C@@H]1C2 [U46619, 9-11-dideoxy-11α,9a-epoxymethano-prostaglandin F2α] | – | not inhibited | –
CCCCCC1SC1C/C=C\C/C=C\C/C=C\CCCC(=O)O (stereo not drawn) [14,15-Thiirane] | > 10000 | did not alter | Inhibition of photolabeling of the 47 KDa protein, in words ([1]; U937 cell (mixed) membranes, 1 nM photoprobe, listed as thiirane analog of 14,15-EET): not inhibited
C#CCOc1ccccc1CCCCCC(=O)NS(C)(=O)=O [MS-PPOH] | – | partially inhibited | Effect on 14,15-EET-induced relaxations of bovine coronary arteries, in words (bovine coronary arteries [5]): blocked; Ki ([2]; read-out: Ki, inhibition of 20-125I-14,15-EE5ZE binding): 1560 nM
CCCCC/C=C\C[C@H]1O[C@H]1C/C=C\C/C=C\CCCC(=O)O [11,12-EET] | 11.2 | inhibited | –
[N-]=[N+]=Nc1cccc(S(=O)(=O)NC(=O)CCCCCC/C=C\CCCCC2OC2CCCCCI)c1 (stereo not drawn) [20-I-14,15-EE8ZE-APSA, 20-iodo-14,15-epoxyeicosa-8Z-enoyl-3-azidophenylsulfonamide] | – | – | ED50 for relaxation of preconstricted bovine coronary arteries, in words (bovine coronary arteries [4]; compared with 14,15-EET): comparable to 14,15-EET; EC50 (bovine coronary arteries [4]): ~2000 nM
CCCCC/C=C\C/C=C\C/C=C\C=C\C(=O)CCCC(=O)O [5-oxo-eicosatetraenoic acid] | – | not inhibited | –
Clc1ccc(COC(Cn2ccnc2)c2ccc(Cl)cc2Cl)c(Cl)c1 (stereo not drawn) [miconazole] | – | inhibited | Effect on 14,15-EET-induced relaxations of bovine coronary arteries, in words (bovine coronary arteries [5]): blocked; Inhibition of photolabeling of the 47 KDa protein, in words ([1]; U937 cell (mixed) membranes, 1 nM photoprobe, listed as Miconazole): completely blocked
CCCCCC=CCC=CCC(O)C(O)CC=CCCCC(=O)O (stereo not drawn) [8,9-DHET, 8,9-dihydroxyeicosatrienoic acid] | – | not inhibited | Effect on 20-125I-14,15-EE5ZE binding, in words [2]: not to displace
